Test system: Fibroblast
Experiment: Multiplex assay against human fibroblast
Assay type: toxicity, cell-based
In short: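 With compound added, live cells were imaged on a CQ1 microscope at 37°C and 5% CO2; staining with Hoechst33342, BioTracker Green Microtubule Cytoskeleton Dye, MitoTracker Red and Annexin V Alexa Fluor 680 had been done at seeding. The CellPathfinder machine-learning gating scheme split cells into Hoechst high-intensity objects or normal cells, normal cells into healthy, pyknosed or fragmented nuclei, and pyknosed cells into mitotic or apoptotic. The tubulin, mitochondrial-mass and membrane-permeability phenotypes are per cents of healthy-nucleus cells.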

[1] = 12 h, 1 µM, compound concentration 1 uM, replicate 1
[2] = 12 h, 1 µM, compound concentration 1 uM, replicate 2
[3] = 12 h, 10 µM, compound concentration 10 uM, replicate 1
[4] = 12 h, 10 µM, compound concentration 10 uM, replicate 2
[5] = 24 h, 1 µM, compound concentration 1 uM, replicate 1
[6] = 24 h, 1 µM, compound concentration 1 uM, replicate 2
[7] = 24 h, 10 µM, compound concentration 10 uM, replicate 1
[8] = 24 h, 10 µM, compound concentration 10 uM, replicate 2
[9] = 48 h, 1 µM, compound concentration 1 uM, replicate 1
[10] = 48 h, 1 µM, compound concentration 1 uM, replicate 2
[11] = 48 h, 10 µM, compound concentration 10 uM, replicate 1
[12] = 48 h, 10 µM, compound concentration 10 uM, replicate 2

SMILES: CCn1c(=O)c(-c2ccc(-c3cncs3)cc2Cl)cc2cnc(Nc3ccc(N4CCN(C)CC4)cc3)nc21
- Population Apoptotic (%) [1]: 53%
- Population Fragmented Nuclei (%) [1]: 26%
- Population Healthy Nuclei (%) [1]: 37%
- Population Hoechst High Intensity Objects (%) [1]: 17%
- Population Membrane Permeable-Phenotype (%) [1]: 15%
- Population Mitochondria Different-Phenotype (%) [1]: 0%
- Population Mitotic Cells (%) [1]: 46%
- Population Normal (%) [1]: 82%
- Population Pyknosed Nuclei (%) [1]: 35%
- Population Tubulin-Different-Phenotype (%) [1]: 36%
- Total Cell Count [1]: 108
- Population Apoptotic (%) [2]: 75%
- Population Fragmented Nuclei (%) [2]: 9%
- Population Healthy Nuclei (%) [2]: 78%
- Population Hoechst High Intensity Objects (%) [2]: 7%
- Population Membrane Permeable-Phenotype (%) [2]: 3%
- Population Mitochondria Different-Phenotype (%) [2]: 17%
- Population Mitotic Cells (%) [2]: 25%
- Population Normal (%) [2]: 92%
- Population Pyknosed Nuclei (%) [2]: 11%
- Population Tubulin-Different-Phenotype (%) [2]: 19%
- Total Cell Count [2]: 76
- Population Apoptotic (%) [3]: 58%
- Population Fragmented Nuclei (%) [3]: 45%
- Population Healthy Nuclei (%) [3]: 9%
- Population Hoechst High Intensity Objects (%) [3]: 46%
- Population Membrane Permeable-Phenotype (%) [3]: 41%
- Population Mitochondria Different-Phenotype (%) [3]: 8%
- Population Mitotic Cells (%) [3]: 41%
- Population Normal (%) [3]: 53%
- Population Pyknosed Nuclei (%) [3]: 44%
- Population Tubulin-Different-Phenotype (%) [3]: 50%
- Total Cell Count [3]: 230
- Population Apoptotic (%) [4]: 11%
- Population Fragmented Nuclei (%) [4]: 8%
- Population Healthy Nuclei (%) [4]: 79%
- Population Hoechst High Intensity Objects (%) [4]: 4%
- Population Membrane Permeable-Phenotype (%) [4]: 5%
- Population Mitochondria Different-Phenotype (%) [4]: 29%
- Population Mitotic Cells (%) [4]: 88%
- Population Normal (%) [4]: 96%
- Population Pyknosed Nuclei (%) [4]: 12%
- Population Tubulin-Different-Phenotype (%) [4]: 15%
- Total Cell Count [4]: 77
- Population Apoptotic (%) [5]: 58%
- Population Fragmented Nuclei (%) [5]: 26%
- Population Healthy Nuclei (%) [5]: 47%
- Population Hoechst High Intensity Objects (%) [5]: 16%
- Population Membrane Permeable-Phenotype (%) [5]: 31%
- Population Mitochondria Different-Phenotype (%) [5]: 0%
- Population Mitotic Cells (%) [5]: 41%
- Population Normal (%) [5]: 83%
- Population Pyknosed Nuclei (%) [5]: 25%
- Population Tubulin-Different-Phenotype (%) [5]: 40%
- Total Cell Count [5]: 111
- Population Apoptotic (%) [6]: 46%
- Population Fragmented Nuclei (%) [6]: 15%
- Population Healthy Nuclei (%) [6]: 68%
- Population Hoechst High Intensity Objects (%) [6]: 4%
- Population Membrane Permeable-Phenotype (%) [6]: 1%
- Population Mitochondria Different-Phenotype (%) [6]: 5%
- Population Mitotic Cells (%) [6]: 53%
- Population Normal (%) [6]: 95%
- Population Pyknosed Nuclei (%) [6]: 16%
- Population Tubulin-Different-Phenotype (%) [6]: 20%
- Total Cell Count [6]: 74
- Population Apoptotic (%) [7]: 85%
- Population Fragmented Nuclei (%) [7]: 44%
- Population Healthy Nuclei (%) [7]: 6%
- Population Hoechst High Intensity Objects (%) [7]: 53%
- Population Membrane Permeable-Phenotype (%) [7]: 22%
- Population Mitochondria Different-Phenotype (%) [7]: 0%
- Population Mitotic Cells (%) [7]: 15%
- Population Normal (%) [7]: 46%
- Population Pyknosed Nuclei (%) [7]: 48%
- Population Tubulin-Different-Phenotype (%) [7]: 27%
- Total Cell Count [7]: 615
- Population Apoptotic (%) [8]: 27%
- Population Fragmented Nuclei (%) [8]: 14%
- Population Healthy Nuclei (%) [8]: 71%
- Population Hoechst High Intensity Objects (%) [8]: 3%
- Population Membrane Permeable-Phenotype (%) [8]: 7%
- Population Mitochondria Different-Phenotype (%) [8]: 23%
- Population Mitotic Cells (%) [8]: 72%
- Population Normal (%) [8]: 96%
- Population Pyknosed Nuclei (%) [8]: 14%
- Population Tubulin-Different-Phenotype (%) [8]: 8%
- Total Cell Count [8]: 83
- Population Apoptotic (%) [9]: 52%
- Population Fragmented Nuclei (%) [9]: 36%
- Population Healthy Nuclei (%) [9]: 39%
- Population Hoechst High Intensity Objects (%) [9]: 10%
- Population Membrane Permeable-Phenotype (%) [9]: 35%
- Population Mitochondria Different-Phenotype (%) [9]: 2%
- Population Mitotic Cells (%) [9]: 47%
- Population Normal (%) [9]: 89%
- Population Pyknosed Nuclei (%) [9]: 24%
- Population Tubulin-Different-Phenotype (%) [9]: 32%
- Total Cell Count [9]: 105
- Population Apoptotic (%) [10]: 0%
- Population Fragmented Nuclei (%) [10]: 24%
- Population Healthy Nuclei (%) [10]: 75%
- Population Membrane Permeable-Phenotype (%) [10]: 5%
- Population Mitochondria Different-Phenotype (%) [10]: 6%
- Population Mitotic Cells (%) [10]: 0%
- Population Pyknosed Nuclei (%) [10]: 0%
- Population Tubulin-Different-Phenotype (%) [10]: 20%
- Total Cell Count [10]: 88
- Population Apoptotic (%) [11]: 92%
- Population Fragmented Nuclei (%) [11]: 44%
- Population Healthy Nuclei (%) [11]: 5%
- Population Hoechst High Intensity Objects (%) [11]: 59%
- Population Membrane Permeable-Phenotype (%) [11]: 24%
- Population Mitochondria Different-Phenotype (%) [11]: 0%
- Population Mitotic Cells (%) [11]: 7%
- Population Normal (%) [11]: 40%
- Population Pyknosed Nuclei (%) [11]: 50%
- Population Tubulin-Different-Phenotype (%) [11]: 10%
- Total Cell Count [11]: 1270
- Population Apoptotic (%) [12]: 100%
- Population Fragmented Nuclei (%) [12]: 43%
- Population Healthy Nuclei (%) [12]: 55%
- Population Hoechst High Intensity Objects (%) [12]: 11%
- Population Membrane Permeable-Phenotype (%) [12]: 10%
- Population Mitochondria Different-Phenotype (%) [12]: 4%
- Population Mitotic Cells (%) [12]: 0%
- Population Normal (%) [12]: 88%
- Population Pyknosed Nuclei (%) [12]: 0%
- Population Tubulin-Different-Phenotype (%) [12]: 52%
- Total Cell Count [12]: 139

From ChEMBL document CHEMBL4689842, “EUbOPEN Chemogenomics Library wave 1” (2021)
